The source of these data is ChEMBL document CHEMBL3868590, “Quambalarine B, a Secondary Metabolite from Quambalaria cyanescens with Potential Anticancer Properties” (J Nat Prod, 2016).

For orientation: EC50 means the concentration at which the effect is half-maximal.

Experiment [1] is described as follows: Cytotoxicity against human NALM6 cells assessed as reduction in viable cells measured after 24 hrs by Hoechst-33258 staining-based FACS analysis. In kind it is functional, cell-based. Conditions: NALM-6, 24 h. In outline: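 Leukemic lines kept in RPMI1640 with 10% FBS, penicillin/streptomycin, 37 °C, 5% CO2. Seeded at 2 × 10^5 cells/mL and exposed 24 h to a range of compound concentrations (DMSO stock); medium and DMSO negative controls. Live fraction taken from Hoechst 33258-negative singlets by flow cytometry. EC50 from five-parameter nonlinear regression.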
On the technique in general: In flow cytometry, cells or beads pass a laser one at a time.

The subject of experiment [2] is Jurkat. The experiment can be described thus: Cytostatic activity against human Jurkat cells assessed as population doubling level at 2 umol/L after 6 days using Burker counting chamber (reference value: 3.25). The format is functional. In outline:
(§1)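 Cells were seeded at 2.5 × 10^5 cells/mL in DMSO-containing medium, with or without 2 μmol/L compound. Cells were counted daily in a Bürker chamber. PDL was calculated as log(Nf/N0)/log 2 over 6 days. Values are mean ± SD of three experiments, compared with DMSO controls.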

Experiment [3] deals with REH. The experiment can be described thus: Cytostatic activity against human REH cells assessed as population doubling level at 2 umol/L after 6 days by Burker counting chamber (reference value: 3.55). In kind it is functional. In outline: as §1
The test system of experiment [4] is Jurkat. The experiment can be described thus: Inhibition of P70S6K in human Jurkat cells assessed as decrease in phosphorylated P70S6K expression at EC50 by immunoblot analysis. In kind it is cell-based. Conditions: TDE = time-dependent effect. In outline:
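Cells prepared as for RT-qPCR (7.5 × 10^5 cells/mL). Treated either with the line-specific EC50 concentration over a time course, or 24 h with graded concentrations up to that EC50. Cells washed with phosphatase inhibitors and lysed in RIPA; 40 μg protein per lane on SDS-PAGE, then nitrocellulose. Immunoblotted for C-MYC, P70S6K, p-P70S6K (Ser424) and actin.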

Consider `CCCCCC(=O)C1=C(O)C(=O)c2c(O)c(O)cc(O)c2C1=O`, for which the EC50 in experiment [1] stood at 16.7 µM. In addition, the Activity in experiment [2] was determined as 1.64; in experiment [3], 1.32. Moreover, in experiment [4], the inhibition entry was “Tde”.
